The target in the assay is Metabotropic glutamate receptor 5 (Rattus norvegicus) (UniProt P31424). The experiment in a line: mGlu5 glutamate response modulation check – cell-based, rat, calcium flux, Fluo-4, selectivity assay for mGlu4 lead optimization, profiling panel (AID 623890). Particulars: rat mGlu5 cells, Fluo-4 calcium flux, glutamate CRC shift, at 10 µM. The essentials:
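System: rat mGlu5-expressing cells. Medium: HEPES- and probenecid-buffered HBSS, pH 7.3. Signal: Fluo-4 calcium fluorescence, excitation 470 nm, emission 540 nm. Incubation: ~2.5 min compound pre-incubation, ~3 min post-agonist read. Read-out: peak post-agonist fluorescence rise, normalized to baseline and pre-agonist point, four-parameter logistic fit. Doses: single compound dose, 10 µM final.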

Chain of Metabotropic glutamate receptor 5 (Rattus norvegicus) (P31424 whole entry, looked up): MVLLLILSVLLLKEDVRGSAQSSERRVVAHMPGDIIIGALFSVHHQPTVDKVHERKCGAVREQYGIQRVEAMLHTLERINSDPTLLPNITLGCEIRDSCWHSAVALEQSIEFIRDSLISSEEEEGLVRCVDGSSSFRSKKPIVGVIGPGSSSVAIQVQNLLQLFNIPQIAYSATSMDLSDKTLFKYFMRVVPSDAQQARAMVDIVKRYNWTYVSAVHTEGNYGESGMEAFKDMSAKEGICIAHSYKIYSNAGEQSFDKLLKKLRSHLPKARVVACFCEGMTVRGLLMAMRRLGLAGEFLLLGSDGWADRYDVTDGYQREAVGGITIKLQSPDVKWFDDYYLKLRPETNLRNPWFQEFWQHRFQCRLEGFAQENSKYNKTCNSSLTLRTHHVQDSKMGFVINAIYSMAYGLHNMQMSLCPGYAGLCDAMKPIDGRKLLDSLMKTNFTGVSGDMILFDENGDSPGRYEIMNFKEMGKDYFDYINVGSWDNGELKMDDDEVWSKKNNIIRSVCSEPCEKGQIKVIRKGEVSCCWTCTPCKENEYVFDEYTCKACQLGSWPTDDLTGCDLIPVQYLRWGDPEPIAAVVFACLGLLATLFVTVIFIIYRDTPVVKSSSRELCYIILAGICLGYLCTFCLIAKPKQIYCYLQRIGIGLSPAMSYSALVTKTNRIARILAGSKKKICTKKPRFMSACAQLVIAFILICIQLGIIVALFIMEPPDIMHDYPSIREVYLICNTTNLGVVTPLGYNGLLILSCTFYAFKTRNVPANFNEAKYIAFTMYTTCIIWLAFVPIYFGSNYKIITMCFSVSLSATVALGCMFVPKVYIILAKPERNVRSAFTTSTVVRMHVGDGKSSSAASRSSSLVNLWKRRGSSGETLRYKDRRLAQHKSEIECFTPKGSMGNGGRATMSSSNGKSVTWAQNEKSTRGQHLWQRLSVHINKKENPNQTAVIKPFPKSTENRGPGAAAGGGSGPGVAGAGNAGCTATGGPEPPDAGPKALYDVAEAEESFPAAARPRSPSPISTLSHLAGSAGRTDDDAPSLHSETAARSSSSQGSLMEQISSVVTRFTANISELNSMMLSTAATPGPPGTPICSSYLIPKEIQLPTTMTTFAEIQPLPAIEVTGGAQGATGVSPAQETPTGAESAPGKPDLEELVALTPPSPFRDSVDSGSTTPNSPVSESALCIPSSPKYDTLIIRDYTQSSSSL

With `O=C(Nc1cccc(Cl)c1)c1ccccn1`, the fold shift of glutamate EC50 is 0.304. Also, the max response (measured here: glutamate max response with compound) is 74%.

Values taken from PubChem BioAssay AID623890 (Vanderbilt Specialized Chemistry Center, 2012).
